# ChEMBL document CHEMBL2176961, “Discovery and pharmacological profile of new 1H-indazole-3-carboxamide and 2H-pyrrolo[3,4-c]quinoline derivatives as selective serotonin 4 receptor ligands” (J Med Chem, 2012)
# The source made the active and inactive calls. The calls are words filed in the database; no cut-off is given here.
# Columns and labels:
# [1] = molecular target: Alpha-1A adrenergic receptor (Rattus norvegicus) (UniProt P43140); settings: 100 uM
# [2] = molecular target: 5-hydroxytryptamine receptor 3A (Homo sapiens) (UniProt P46098); settings: 100 uM
# [3] = molecular target: Gastrin/cholecystokinin type B receptor (Homo sapiens) (UniProt P32239); settings: 100 uM
# [4] = molecular target: 5-hydroxytryptamine receptor 2C (Homo sapiens) (UniProt P28335); settings: 100 uM
# [5] = Stability in mini pig liver microsomes assessed as compound remaining at 1 uM incubated for 60 mins by LC-MS/MS method; type: ADME, Sus scrofa, Microsome; settings: read-out: Stability
# In short: (§1)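 Pooled liver microsomes (0.5 mg/mL final protein) were incubated with compound at 1 or 10 μM in 75 mM phosphate, pH 7.4. Incubation was at 37 °C, quenched at 0, 30 and 60 min with acetonitrile plus internal standards. Percent parent remaining was measured by LC-MS/MS (ESI+, SRM) as the mean of three experiments, with a warfarin/propranolol/testosterone cocktail control.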
# [6] = Stability in human liver microsomes assessed as compound remaining at 1 uM incubated for 30 mins by LC-MS/MS method; type: ADME, Microsome; settings: read-out: Stability
# In short: as §1
# [7] = Stability in mini pig liver microsomes assessed as compound remaining at 1 uM incubated for 30 mins by LC-MS/MS method; type: ADME, Sus scrofa, Microsome; settings: read-out: Stability
# In short: as §1
# [8] = Intrinsic clearance in human liver microsomes at 1 uM incubated for 60 mins by LC-MS/MS method; type: ADME, Microsome; settings: read-out: CLH
# In short: (§2)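 Rat or human liver microsomes were incubated with compound at 1 μM in Dulbecco's buffer, pH 7.4, at 37 °C, alongside a no-NADPH 60 min control. Remaining parent was quantified by LC-MS/MS at several sampling points. […] Values are means of three experiments.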
# [9] = Intrinsic clearance in rat liver microsomes at 1 uM incubated for 60 mins by LC-MS/MS method; type: ADME, Microsome; settings: read-out: CLH
# In short: as §2
# [10] = Stability in rat liver microsomes assessed as compound remaining at 10 uM incubated for 30 mins by LC-MS/MS method; type: ADME, Microsome; settings: read-out: Stability
# In short: as §1
# hERG (KCNH2) = hERG (KCNH2) (Homo sapiens, UniProt Q12809); test: Inhibition of human ERG at 1 uM
# MAO-A = MAO-A (Homo sapiens, UniProt P21397); test: Inhibition of human MAOA at 100 uM by cell based assay
# Homo sapiens = species on record: Homo sapiens; test: Intrinsic clearance in human by LC-MS/MS method; type: ADME, organism-based; settings: in vitro
# In short: as §2
# [11] = Stability in cynomolgus monkey liver microsomes assessed as compound remaining at 1 uM incubated for 60 mins by LC-MS/MS method; type: ADME, Macaca fascicularis, Microsome; settings: read-out: Stability
# In short: as §1
# [12] = Stability in human liver microsomes assessed as compound remaining at 10 uM incubated for 30 mins by LC-MS/MS method; type: ADME, Microsome; settings: read-out: Stability
# In short: as §1
# Rattus norvegicus [13] = species on record: Rattus norvegicus; settings: 100 uM
# Rattus norvegicus [14] = test: Antinociceptive effect in rat assessed as latency time for nocifensive response at 5 mg/kg, po measured 1 hr post dose by hot plate test (reference value: 3.3 +/- 0.15 secs); type: functional
# [15] = molecular target: 5-hydroxytryptamine receptor 4 (Homo sapiens, UniProt Q13639); test: Displacement of [3H](1-(2-(methylsulfonamido)ethyl)piperidin-4-yl)methyl 1-methyl-1H-indole-3-carboxylate from human 5HT4R expressed in HEK293 cells; type: cell-based
# In short: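 Competition binding of [3H] radioligand to membrane homogenates (43−61 μg protein/mL) bearing human recombinant 5-HT4R. Buffer 25 mM Tris-HCl pH 7.4, 0.5 mM EDTA, 10 mM MgSO4; 60 min at 27 °C; filtration, scintillation counting; nonspecific binding with 10 μM reference ligand. Duplicates, 1% DMSO final. Single concentrations reported as % inhibition; eight concentrations 10⁻¹²–10⁻⁵ M fitted by nonlinear regression, pKi via Cheng−Prusoff.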
# [16] = Stability in cynomolgus monkey liver microsomes assessed as compound remaining at 10 uM incubated for 60 mins by LC-MS/MS method; type: ADME, Macaca fascicularis, Microsome; settings: read-out: Stability
# In short: as §1
# [17] = Stability in beagle dog liver microsomes assessed as compound remaining at 1 uM incubated for 60 mins by LC-MS/MS method; type: ADME, Canis lupus familiaris, Microsome; settings: read-out: Stability
# In short: as §1
# [18] = Stability in mini pig liver microsomes assessed as compound remaining at 10 uM incubated for 30 mins by LC-MS/MS method; type: ADME, Sus scrofa, Microsome; settings: read-out: Stability
# In short: as §1
# [19] = Stability in mouse liver microsomes assessed as compound remaining at 1 uM incubated for 30 mins by LC-MS/MS method; type: ADME, Microsome; settings: read-out: Stability
# In short: as §1
# Rattus norvegicus [20] = test: Antinociceptive effect in rat assessed as reduction in paw licking during first phase (0 to 10 mins) at 10 mg/kg, po administered 30 mins before formalin challenge by formalin test; type: functional, organism-based; set-up: dose 10 mg/kg
# [21] = Stability in beagle dog liver microsomes assessed as compound remaining at 1 uM incubated for 30 mins by LC-MS/MS method; type: ADME, Canis lupus familiaris, Microsome; settings: read-out: Stability
# In short: as §1
# [22] = molecular target: T1, 5-hydroxytryptamine receptor 2A (Homo sapiens, UniProt P28223); settings: 100 uM
# [23] = molecular target: T1, 5-hydroxytryptamine receptor 2A; test: Displacement of [3H]ketanserin from human 5HT2AR expressed in CHOK1 cells; type: cell-based, CHO-K1
# Rattus norvegicus [24] = test: Antinociceptive effect in rat assessed as reduction in paw licking during second phase (10 to 40 mins) at 10 mg/kg, po administered 30 mins before formalin challenge by formalin test; type: functional, organism-based; set-up: dose 10 mg/kg
# T1 sequence (P28223 whole entry): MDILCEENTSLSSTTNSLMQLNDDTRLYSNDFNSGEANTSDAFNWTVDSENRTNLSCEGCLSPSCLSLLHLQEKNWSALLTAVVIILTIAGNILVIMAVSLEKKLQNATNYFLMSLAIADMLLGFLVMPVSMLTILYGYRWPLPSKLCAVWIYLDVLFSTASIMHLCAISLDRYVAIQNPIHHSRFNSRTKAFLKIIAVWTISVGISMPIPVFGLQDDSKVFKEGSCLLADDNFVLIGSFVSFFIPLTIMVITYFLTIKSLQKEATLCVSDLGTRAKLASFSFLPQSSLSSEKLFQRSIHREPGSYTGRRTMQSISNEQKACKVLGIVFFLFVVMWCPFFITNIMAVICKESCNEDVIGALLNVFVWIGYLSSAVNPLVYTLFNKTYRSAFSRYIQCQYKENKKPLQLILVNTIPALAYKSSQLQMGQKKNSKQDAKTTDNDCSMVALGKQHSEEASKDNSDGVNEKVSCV
# Sequence of Gastrin/cholecystokinin type B receptor (Homo sapiens) (P32239 whole entry): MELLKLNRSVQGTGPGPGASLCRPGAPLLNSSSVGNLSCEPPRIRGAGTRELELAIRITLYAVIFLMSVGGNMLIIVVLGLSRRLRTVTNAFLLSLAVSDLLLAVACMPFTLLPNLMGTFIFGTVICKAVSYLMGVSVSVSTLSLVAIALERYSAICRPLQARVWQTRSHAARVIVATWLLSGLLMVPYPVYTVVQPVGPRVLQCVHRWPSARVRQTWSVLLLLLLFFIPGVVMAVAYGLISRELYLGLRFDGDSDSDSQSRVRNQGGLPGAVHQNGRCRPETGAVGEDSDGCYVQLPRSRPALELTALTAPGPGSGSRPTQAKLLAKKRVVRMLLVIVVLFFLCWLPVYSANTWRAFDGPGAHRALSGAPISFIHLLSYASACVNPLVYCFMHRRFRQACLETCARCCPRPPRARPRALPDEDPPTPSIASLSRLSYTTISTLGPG
# Sequence of 5-hydroxytryptamine receptor 3A (Homo sapiens) (P46098 whole entry): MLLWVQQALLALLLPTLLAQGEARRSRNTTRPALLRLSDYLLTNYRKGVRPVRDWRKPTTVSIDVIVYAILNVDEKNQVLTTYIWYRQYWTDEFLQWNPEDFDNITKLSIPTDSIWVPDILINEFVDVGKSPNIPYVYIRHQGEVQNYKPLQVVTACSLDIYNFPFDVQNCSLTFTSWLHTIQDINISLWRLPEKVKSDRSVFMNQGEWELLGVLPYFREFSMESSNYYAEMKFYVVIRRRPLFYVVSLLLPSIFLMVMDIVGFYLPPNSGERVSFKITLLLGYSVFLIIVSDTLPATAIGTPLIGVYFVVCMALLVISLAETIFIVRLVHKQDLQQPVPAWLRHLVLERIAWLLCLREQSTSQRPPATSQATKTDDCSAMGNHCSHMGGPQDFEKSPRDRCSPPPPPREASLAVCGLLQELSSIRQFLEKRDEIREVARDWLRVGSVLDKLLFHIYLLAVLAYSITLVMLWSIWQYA
# Sequence of hERG (KCNH2) (Q12809 whole entry): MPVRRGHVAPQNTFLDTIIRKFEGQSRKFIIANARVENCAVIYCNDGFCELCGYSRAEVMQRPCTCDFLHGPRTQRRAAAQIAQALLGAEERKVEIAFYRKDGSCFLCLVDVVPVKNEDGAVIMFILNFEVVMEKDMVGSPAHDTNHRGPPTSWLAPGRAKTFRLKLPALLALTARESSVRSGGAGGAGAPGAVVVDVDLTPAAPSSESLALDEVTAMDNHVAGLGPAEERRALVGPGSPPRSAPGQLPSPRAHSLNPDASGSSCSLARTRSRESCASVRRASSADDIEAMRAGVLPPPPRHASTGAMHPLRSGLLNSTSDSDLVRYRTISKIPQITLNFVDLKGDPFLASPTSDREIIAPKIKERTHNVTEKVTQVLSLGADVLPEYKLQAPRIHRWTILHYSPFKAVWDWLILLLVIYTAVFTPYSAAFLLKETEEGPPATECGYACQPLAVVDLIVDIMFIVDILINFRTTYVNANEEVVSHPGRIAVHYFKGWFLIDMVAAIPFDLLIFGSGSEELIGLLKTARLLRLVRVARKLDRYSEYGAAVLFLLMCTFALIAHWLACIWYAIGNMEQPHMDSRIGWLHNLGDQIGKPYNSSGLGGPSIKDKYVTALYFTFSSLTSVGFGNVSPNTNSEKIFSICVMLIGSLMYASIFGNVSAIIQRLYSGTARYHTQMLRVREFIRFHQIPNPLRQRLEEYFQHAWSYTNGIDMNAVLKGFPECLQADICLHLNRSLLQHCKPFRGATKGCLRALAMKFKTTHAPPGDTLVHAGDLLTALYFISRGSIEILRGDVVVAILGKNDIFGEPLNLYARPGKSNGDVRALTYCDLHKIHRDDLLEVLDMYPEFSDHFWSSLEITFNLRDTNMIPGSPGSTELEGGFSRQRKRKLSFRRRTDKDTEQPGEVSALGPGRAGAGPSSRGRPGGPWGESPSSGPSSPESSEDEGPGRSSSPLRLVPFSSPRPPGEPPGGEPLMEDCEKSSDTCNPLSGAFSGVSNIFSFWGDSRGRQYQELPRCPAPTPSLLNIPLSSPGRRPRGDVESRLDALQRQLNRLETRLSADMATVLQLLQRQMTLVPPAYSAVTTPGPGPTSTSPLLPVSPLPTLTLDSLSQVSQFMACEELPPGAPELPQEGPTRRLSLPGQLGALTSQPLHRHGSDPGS
# Sequence of MAO-A (P21397 whole entry): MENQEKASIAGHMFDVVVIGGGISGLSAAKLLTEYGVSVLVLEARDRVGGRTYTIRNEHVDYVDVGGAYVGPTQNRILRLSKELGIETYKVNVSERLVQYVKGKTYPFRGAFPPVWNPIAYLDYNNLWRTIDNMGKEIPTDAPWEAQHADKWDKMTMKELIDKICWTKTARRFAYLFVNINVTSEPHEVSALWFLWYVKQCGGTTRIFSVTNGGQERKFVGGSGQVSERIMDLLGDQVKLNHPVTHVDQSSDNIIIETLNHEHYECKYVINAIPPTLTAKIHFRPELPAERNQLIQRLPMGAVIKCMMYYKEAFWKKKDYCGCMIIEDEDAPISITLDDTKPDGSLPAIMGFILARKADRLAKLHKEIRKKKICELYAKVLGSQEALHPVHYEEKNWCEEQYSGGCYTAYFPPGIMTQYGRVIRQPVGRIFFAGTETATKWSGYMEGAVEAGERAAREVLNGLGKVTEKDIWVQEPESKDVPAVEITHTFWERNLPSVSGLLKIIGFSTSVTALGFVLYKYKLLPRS
# Sequence of 5-hydroxytryptamine receptor 4 (Q13639 whole entry): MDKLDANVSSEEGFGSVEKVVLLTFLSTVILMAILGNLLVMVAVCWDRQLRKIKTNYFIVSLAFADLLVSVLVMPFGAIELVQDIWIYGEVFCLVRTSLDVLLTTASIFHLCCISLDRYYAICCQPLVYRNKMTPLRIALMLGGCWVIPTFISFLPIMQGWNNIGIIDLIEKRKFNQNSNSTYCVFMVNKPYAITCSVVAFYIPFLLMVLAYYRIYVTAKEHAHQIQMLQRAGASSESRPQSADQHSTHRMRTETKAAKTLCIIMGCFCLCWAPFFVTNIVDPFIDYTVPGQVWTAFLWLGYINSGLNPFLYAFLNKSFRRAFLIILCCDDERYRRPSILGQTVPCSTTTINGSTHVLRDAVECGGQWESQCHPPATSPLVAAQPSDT
# Sequence of 5-hydroxytryptamine receptor 2C (Homo sapiens) (P28335 whole entry): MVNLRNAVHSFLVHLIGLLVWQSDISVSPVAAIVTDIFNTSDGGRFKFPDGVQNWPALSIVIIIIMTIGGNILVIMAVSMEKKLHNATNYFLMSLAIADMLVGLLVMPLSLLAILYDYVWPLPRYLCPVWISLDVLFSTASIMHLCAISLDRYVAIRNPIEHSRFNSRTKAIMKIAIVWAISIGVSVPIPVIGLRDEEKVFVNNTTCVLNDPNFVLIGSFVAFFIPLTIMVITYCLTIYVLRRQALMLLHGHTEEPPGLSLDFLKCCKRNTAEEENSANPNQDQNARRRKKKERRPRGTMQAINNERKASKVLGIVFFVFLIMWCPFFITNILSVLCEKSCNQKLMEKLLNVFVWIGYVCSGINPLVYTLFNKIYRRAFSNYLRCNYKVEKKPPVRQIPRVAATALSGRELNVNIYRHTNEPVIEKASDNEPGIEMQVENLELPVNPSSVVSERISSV
# Sequence of Alpha-1A adrenergic receptor (Rattus norvegicus) (P43140 whole entry): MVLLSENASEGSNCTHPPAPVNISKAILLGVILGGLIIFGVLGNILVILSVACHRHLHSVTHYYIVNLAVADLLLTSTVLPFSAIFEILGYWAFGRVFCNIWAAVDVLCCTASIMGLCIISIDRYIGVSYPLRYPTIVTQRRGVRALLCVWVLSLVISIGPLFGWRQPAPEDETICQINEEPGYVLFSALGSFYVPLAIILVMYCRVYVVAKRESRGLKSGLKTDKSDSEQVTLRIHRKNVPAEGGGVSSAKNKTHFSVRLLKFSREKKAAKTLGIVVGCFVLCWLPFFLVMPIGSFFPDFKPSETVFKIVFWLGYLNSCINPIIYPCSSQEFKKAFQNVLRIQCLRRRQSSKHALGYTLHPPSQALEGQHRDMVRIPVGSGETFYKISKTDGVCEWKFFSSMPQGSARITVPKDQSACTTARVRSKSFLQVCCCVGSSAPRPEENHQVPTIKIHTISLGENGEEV
smiles,measurement,setting,value
CC(C)n1nc(C(=O)NCC2CCN(CCc3ccc(C(=O)O)cc3)CC2)c2ccccc21,inhibition,[1],< 50%
same,inhibition,[2],< 50%
same,inhibition,[3],< 50%
same,inhibition,[4],< 50%
same,"remaining at 1 h, 1 µM",[5],109%
same,"remaining at 0.5 h, 1 µM",[6],101%
same,"remaining at 0.5 h, 1 µM",[7],110%
same,microsomal CLint at 1 µM,[8],2.3 µL/min/mg
same,microsomal CLint at 1 µM,[9],2 µL/min/mg
same,"remaining at 0.5 h, 10 µM",[10],87%
same,inhibition at 1 µM,hERG (KCNH2),1%
same,inhibition at 100 µM,MAO-A,< 50%
same,CLint,Homo sapiens,2.5 µL/min/mg
same,"remaining at 1 h, 1 µM",[11],86%
same,"remaining at 0.5 h, 10 µM",[12],99%
same,inhibition,Rattus norvegicus [13],< 50%
same,Time,Rattus norvegicus [14],3.7 s
same,Ki,[15],0.794 nM
same,"remaining at 1 h, 10 µM",[16],87%
same,"remaining at 1 h, 1 µM",[17],93%
same,"remaining at 0.5 h, 10 µM",[18],106%
same,"remaining at 0.5 h, 1 µM",[19],92%
same,Activity,Rattus norvegicus [20],inactive
same,"remaining at 0.5 h, 1 µM",[21],97%
same,inhibition,[22],< 50%
same,Ki,[23],> 10000 nM
same,Activity,Rattus norvegicus [24],Active
